Results on six compounds are retold here after ChEMBL document CHEMBL1152442, “Discovery of a new template for anticancer agents: 2'-deoxy-2'-fluoro-4'-selenoarabinofuranosyl-cytosine (2'-F-4'-seleno-ara-C)” (J Med Chem, 2009).

Some results are limits rather than exact numbers.

What all share (type): functional, cell-based
One assay relates to PC-3. Nature of the assay: Cytotoxicity against human PC3 cells by sulforhodamine B method. A digest of the protocol: (§1)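 Human tumour lines tested: colon HCT116, lung A549, stomach SNU638, breast T47D, prostate PC-3 and leukaemia K562. Growth was read out by sulforhodamine B protein staining.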
The test system of the next assay is A549. The assay can be described thus: Cytotoxicity against human A549 cells by sulforhodamine B method. The method in brief: as §1
A further assay concerns K562. Nature of the assay: Cytotoxicity against human K562 cells by sulforhodamine B method. A digest of the protocol: as §1
The test system of another assay is T47D. Nature of the assay: Cytotoxicity against human T47D cells by sulforhodamine B method. A digest of the protocol: as §1
A further assay deals with HCT-116. Nature of the assay: Cytotoxicity against human HCT116 cells by sulforhodamine B method. A digest of the protocol: as §1
The test system of another assay is SNU-638. The assay can be described thus: Cytotoxicity against human SNU638 cells by sulforhodamine B method. A digest of the protocol: as §1

Regarding `O=c1ccn([C@@H]2[Se][C@H](CO)[C@@H](O)[C@@H]2O)c(=O)[nH]1`, the IC50 in the assay with PC-3, in the assay on A549, in the assay with K562, in the assay with T47D, with HCT-116 and in the assay on SNU-638 was more than 100 µM each time.
For the compound `Nc1ccn([C@@H]2[Se][C@H](CO)[C@@H](O)[C@@H]2O)c(=O)n1`, the concentration for half-maximal inhibition (IC50) with A549 stood at 8.83 µM; in the assay on K562, 86.6 µM; in the assay on HCT-116 it was 7.13 µM; in the assay on SNU-638 it was 4.72 µM.
On to `O=c1ccn([C@@H]2[Se][C@H](CO)[C@@H](O)[C@@H]2F)c(=O)[nH]1`, for which the IC50 in the assay with PC-3, with A549, with K562, in the assay on T47D, in the assay with HCT-116 and with SNU-638 was more than 100 µM in each case.
Consider `Nc1ccn([C@@H]2[Se][C@H](CO)[C@@H](O)[C@@H]2F)c(=O)n1`, for which the IC50 is 0.58 µM with PC-3; 0.47 µM in the assay with A549; 0.63 µM with K562; 0.79 µM in the assay on T47D; 1.1 µM with HCT-116; 0.14 µM with SNU-638.
On to `Nc1ccn([C@@H]2O[C@H](CO)[C@@H](O)[C@@H]2O)c(=O)n1` [CYTARABINE], for which the IC50 is 55.9 µM in the assay with PC-3; 1.9 µM in the assay with A549; 0.05 µM in the assay on K562; 2.7 µM with T47D; 5.3 µM with HCT-116; 0.15 µM in the assay with SNU-638.
For `Nc1ccn([C@@H]2O[C@H](CO)[C@@H](O)C2(F)F)c(=O)n1` [GEMCITABINE], the values for the IC50 with PC-3, with A549 and in the assay on HCT-116 were 0.04 µM, 0.09 µM and 0.005 µM, respectively.
